Assay results taken from ChEMBL document CHEMBL1212784, “Structure-microbicidal activity relationship of synthetic fragments derived from the antibacterial alpha-helix of human lactoferrin” (2010).
Values after ≈ are worked out from the molar mass of the structure shown. Positions of bridges follow the written chain, without caps; N, C: chain ends. Non-standard residues stand in square brackets, D forms with d. Residues, ends and D or L forms follow the SMILES beside them. Nle = CCCC[C@H](N)C(=O)O; Orn = NCCC[C@H](N)C(=O)O

Columns and labels:
[1] = Antimicrobial activity against Escherichia coli O6 K5 incubation in bactopeptone; format: functional
How it was run: (§1)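 Microplate killing assay in 1% Bactopeptone (pH 7.0). Log-phase organisms (BHI overnight, 2 h subculture, 37°C, washed), final ~2 × 10^5 cells/ml, with twofold peptide dilutions, 37°C humid chamber 2 h (or 20 h where stated). 5 μl drops plated on blood agar overnight; MMC99 = lowest concentration giving ≥99% inoculum reduction; duplicates.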

Candida albicans [2] = assay: Antimicrobial activity against Candida albicans ATCC […] incubation in bactopeptone; format: functional; details: ATCC 64549; how it was run: as §1
Staphylococcus aureus [3] = assay: Antimicrobial activity against Staphylococcus aureus 1800 (CCUG 1800) incubation in bactopeptone; format: functional; how it was run: as §1
Candida albicans [4] = assay: Antimicrobial activity against […] Candida albicans ATCC […] incubated in diluted brain heart infusion medium; format: functional; details: ATCC 6454
How it was run: (§2)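 Log-phase cells (BHI overnight at 37°C with shaking, subcultured 2 h, washed) at about 2 × 10^5 cells/ml final, exposed to twofold peptide dilutions in duplicate or triplicate. Medium: BHIdil (1/100 of 3.4% BHI, pH 6.7–6.9) or 1% Bactopeptone (pH 7.0). 2 h at 37°C, humid. 5-μl drops plated on blood agar overnight for CFU. MMC99 is the lowest concentration giving ≥99% kill.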

Staphylococcus aureus [5] = assay: Antimicrobial activity against methicillin resistant Staphylococcus aureus MRS3525 incubated in diluted brain heart infusion medium; format: functional; how it was run: as §2
[6] = Antimicrobial activity against Escherichia coli O6 K5 incubated in diluted brain heart infusion medium; format: functional
How it was run: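 Microplate assay in diluted BHI (1/100 of 3.4%, pH 6.7 to 6.9), log-phase cells at ~2 × 10^5 cells/ml, twofold peptide dilutions, 2 h at 37°C in humid chamber; drops plated on blood agar, CFU counted; MMC99 = minimum concentration giving ≥99% killing of inoculum; duplicates.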

Staphylococcus aureus [7] = assay: Antimicrobial activity against methicillin resistant Staphylococcus aureus MRS3525 incubated in bactopeptone; format: functional; how it was run: as §2
Enterococcus faecalis = assay: Antimicrobial activity against Enterococcus faecalis ATCC 19433 using in brain heart infusion medium(dil) after 2 hrs at 25 ug/ml; format: functional
How it was run: (§3)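 Single-concentration screen: log-phase organisms (~2 × 10^5 cells/ml) incubated 2 h at 37°C in diluted BHI (1/100 of 3.4%, pH 6.7 to 6.9) with 25 μg/ml peptide (10 μg/ml for E. coli O6 and C. albicans); viable counts on blood agar; scored as ≥99% killed or not; duplicates.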

Escherichia coli [8] = assay: Antimicrobial activity against Escherichia coli O6 using in brain heart infusion medium(dil) after 2 hrs at 10 ug/ml; format: functional; how it was run: as §3
Pseudomonas aeruginosa = assay: Antimicrobial activity against Pseudomonas aeruginosa CCUG 551 using in brain heart infusion medium(dil) after 2 hrs at 25 ug/ml; format: functional; how it was run: as §3
Staphylococcus aureus [9] = assay: Antimicrobial activity against Staphylococcus aureus 1800 (CCUG 1800) using in brain heart infusion medium(dil) after 2 hrs at 25 ug/ml; format: functional; how it was run: as §3
Klebsiella pneumoniae = assay: Antimicrobial activity against Klebsiella pneumoniae CCUG 9997 using in brain heart infusion medium(dil) after 2 hrs at 25 ug/ml; format: functional; how it was run: as §3
Escherichia coli [10] = assay: Antimicrobial activity against Escherichia coli O14 using in brain heart infusion medium(dil) after 2 hrs at 25 ug/ml; format: functional; how it was run: as §3
[11] = tested on: Staphylococcus epidermidis; assay: Antimicrobial activity against Staphylococcus epidermidis CCUG 18000A using in brain heart infusion medium(dil) after 2 hrs at 25 ug/ml; format: functional; how it was run: as §3
Candida albicans [12] = assay: Antimicrobial activity against Candida albicans ATCC […] using in brain heart infusion medium(dil) after 2 hrs at 10 ug/ml; format: functional, ATCC 64549; how it was run: as §3

Compound | MIC99 [1] [µg/mL] | MIC99 (Candida albicans [2]) [µg/mL] | MIC99 (Staphylococcus aureus [3]) [µg/mL] | MIC99 (Candida albicans [4]) [µg/mL] | MIC99 (Staphylococcus aureus [5]) [µg/mL] | MIC99 [6] [µg/mL] | MIC99 (Staphylococcus aureus [7]) [µg/mL] | also measured
CCCC[C@H](NC(=O)[C@H](Cc1c[nH]c2ccccc12)NC(=O)[C@H](CCC(N)=O)NC(=O)[C@H](Cc1ccccc1)NC(=O)[C@@H](N)CS)C(=O)N[C@@H](CCCNC(=N)N)C(=O)N[C@@H](CC(N)=O)C(=O)N[C@@H](CCSC)C(=O)N[C@@H](CCCNC(=N)N)C(=O)N[C@@H](CCCCN)C(=O)N[C@H](C(=O)N[C@@H](CCCNC(=N)N)C(=O)O)C(C)C (H-CFQW[Nle]RNMRKVR-OH) | 50 (≈ 30.5 µM) | 25 (≈ 15.3 µM) | 50 (≈ 30.5 µM) |  |  |  |  | 
H-CFQWQANMRKVR-OH |  |  |  | 12 | 7 | 12 |  | 
CSCC[C@H](NC(=O)[C@H](CCCN)NC(=O)[C@H](CCCNC(=N)N)NC(=O)[C@H](CCC(N)=O)NC(=O)[C@H](Cc1c[nH]c2ccccc12)NC(=O)[C@H](CCC(N)=O)NC(=O)[C@H](Cc1ccccc1)NC(=O)[C@@H](N)CS)C(=O)N[C@@H](CCCNC(=N)N)C(=O)N[C@@H](CCCCN)C(=O)N[C@H](C(=O)N[C@@H](CCCNC(=N)N)C(=O)O)C(C)C (H-CFQWQR[Orn]MRKVR-OH) | 25 (≈ 15.1 µM) | 25 (≈ 15.1 µM) | 50 (≈ 30.3 µM) |  |  |  |  | 
H-CFQWQRNMRKAR-OH | 50 | 50 |  | 25 | 3.5 | 12 | > 100 | 
H-CFQWQRNMAKVR-OH | > 100 | > 100 |  | 25 | 7 | 25 | > 100 | 
H-QWQRNMRKVR-OH |  |  |  |  |  |  |  | Activity (Enterococcus faecalis): <99%; Activity (Escherichia coli [8]): <99%; Activity (Pseudomonas aeruginosa): <99%; Activity (Staphylococcus aureus [9]): <99%; Activity (Klebsiella pneumoniae): <99%; Activity (Escherichia coli [10]): <99%; Activity [11]: <99%; Activity (Candida albicans [12]): <99%
CC[C@H](C)[C@H](NC(=O)[C@@H]1CSSC[C@H](NC(=O)[C@H](CCCCN)NC(=O)[C@@H](NC(=O)[C@H](C)NC(=O)[C@H](CCC(=O)O)NC(C)=O)[C@@H](C)O)C(=O)N[C@@H](Cc2ccccc2)C(=O)N[C@@H](C)C(=O)N[C@@H](Cc2c[nH]c3ccccc23)C(=O)N[C@@H](CCC(N)=O)C(=O)N[C@@H](CCCNC(=N)N)C(=O)N[C@@H](CC(N)=O)C(=O)N[C@@H](CCSC)C(=O)N[C@@H](CCCNC(=N)N)C(=O)N[C@@H](CCCCN)C(=O)N[C@@H](C(C)C)C(=O)N[C@@H](CCCNC(=N)N)C(=O)NCC(=O)N2CCC[C@H]2C(=O)N2CCC[C@H]2C(=O)N[C@@H](C(C)C)C(=O)N[C@@H](CO)C(=O)N1)C(=O)N[C@@H](CCCCN)C(=O)N[C@@H](CCCNC(=N)N)C(N)=O (Ac-EATKCFAWQRNMRKVRGPPVSCIKR-NH2; disulfide 5-22) | > 100 | > 200 | 100 (≈ 33.3 µM) |  |  |  |  | 
H-CFQWARNMRKVR-OH | 50 | 50 |  | 12 | 3.5 | 12 | 100 | 
H-CFQWKRNMRKVR-OH | 25 | 25 | 25 |  |  |  |  | 
H-CFAWKRNMRKVR-OH | 50 | 25 | 25 |  |  |  |  | 
H-CFQWQRNMRKVA-OH | > 100 | > 100 |  | 25 | 7 | 12 | > 100 | 
H-CFQWQRNMRAVR-OH | 100 | > 100 |  | 25 | 3.5 | 12 | > 100 | 
H-FQWQRNMRKVR-OH |  |  |  |  |  |  |  | Activity (Enterococcus faecalis): <99%; Activity (Escherichia coli [8]): <99%; Activity (Pseudomonas aeruginosa): <99%; Activity (Staphylococcus aureus [9]): >=99%; Activity (Klebsiella pneumoniae): >=99%; Activity (Escherichia coli [10]): <99%; Activity [11]: <99%; Activity (Candida albicans [12]): <99%
CC[C@H](C)[C@H](NC(=O)[C@@H]1CSSC[C@H](NC(=O)[C@H](CCCCN)NC(=O)[C@@H](NC(=O)[C@H](C)NC(=O)[C@H](CCC(=O)O)NC(C)=O)[C@@H](C)O)C(=O)N[C@@H](Cc2ccccc2)C(=O)N[C@@H](CCC(N)=O)C(=O)N[C@@H](Cc2c[nH]c3ccccc23)C(=O)N[C@@H](CCCCN)C(=O)N[C@@H](CCCNC(=N)N)C(=O)N[C@@H](CC(N)=O)C(=O)N[C@@H](CCSC)C(=O)N[C@@H](CCCNC(=N)N)C(=O)N[C@@H](CCCCN)C(=O)N[C@@H](C(C)C)C(=O)N[C@@H](CCCNC(=N)N)C(=O)NCC(=O)N2CCC[C@H]2C(=O)N2CCC[C@H]2C(=O)N[C@@H](C(C)C)C(=O)N[C@@H](CO)C(=O)N1)C(=O)N[C@@H](CCCCN)C(=O)N[C@@H](CCCNC(=N)N)C(N)=O (Ac-EATKCFQWKRNMRKVRGPPVSCIKR-NH2; disulfide 5-22) | 12 (≈ 3.92 µM) | 50 (≈ 16.3 µM) | 25 (≈ 8.17 µM) |  |  |  |  | 
H-ATKCFQWQRNMRKVR-OH |  |  |  |  |  |  |  | Activity (Enterococcus faecalis): >=99%; Activity (Escherichia coli [8]): >=99%; Activity (Pseudomonas aeruginosa): >=99%; Activity (Staphylococcus aureus [9]): >=99%; Activity (Klebsiella pneumoniae): >=99%; Activity (Escherichia coli [10]): >=99%; Activity [11]: >=99%; Activity (Candida albicans [12]): >=99%
H-CFALKKAMKKVR-OH | 25 | 25 | 50 |  |  |  |  | 
H-CFQWQRNARKVR-OH | 50 | 50 |  | 25 | 3.5 | 12 | > 100 | 
CC[C@H](C)[C@H](NC(=O)[C@@H]1CSSC[C@H](NC(=O)[C@H](CCCCN)NC(=O)[C@@H](NC(=O)[C@H](C)NC(=O)[C@H](CCC(=O)O)NC(C)=O)[C@@H](C)O)C(=O)N[C@@H](Cc2ccccc2)C(=O)N[C@@H](CCC(N)=O)C(=O)N[C@@H](Cc2c[nH]c3ccccc23)C(=O)N[C@@H](CCC(N)=O)C(=O)N[C@@H](CCCNC(=N)N)C(=O)N[C@@H](C)C(=O)N[C@@H](CCSC)C(=O)N[C@@H](CCCNC(=N)N)C(=O)N[C@@H](CCCCN)C(=O)N[C@@H](C(C)C)C(=O)N[C@@H](CCCNC(=N)N)C(=O)NCC(=O)N2CCC[C@H]2C(=O)N2CCC[C@H]2C(=O)N[C@@H](C(C)C)C(=O)N[C@@H](CO)C(=O)N1)C(=O)N[C@@H](CCCCN)C(=O)N[C@@H](CCCNC(=N)N)C(N)=O (Ac-EATKCFQWQRAMRKVRGPPVSCIKR-NH2; disulfide 5-22) | 100 (≈ 33.2 µM) | 37 (≈ 12.3 µM) | 50 (≈ 16.6 µM) |  |  |  |  | 
H-QPEATKCFQWQRNMRKVR-OH |  |  |  |  |  |  |  | Activity (Enterococcus faecalis): >=99%; Activity (Escherichia coli [8]): <99%; Activity (Pseudomonas aeruginosa): <99%; Activity (Staphylococcus aureus [9]): >=99%; Activity (Klebsiella pneumoniae): <99%; Activity (Escherichia coli [10]): <99%; Activity [11]: <99%; Activity (Candida albicans [12]): <99%
H-CFQWKRAMRKVR-OH | 12 | 12 | 12 |  |  |  |  | 
H-CFQWQRAMRKVR-OH | 25 | 25 |  | 6 | 3.5 | 6 | 50 | 
H-CAQWQRNMRKVR-OH |  |  |  | 12 | 7 | 12 |  | 
H-CFQAQRNMRKVR-OH | > 100 | > 100 |  | 12 | 14 | 25 | > 100 | 
CCCC[C@H](NC(=O)[C@H](CCCNC(=N)N)NC(=O)[C@H](CCC(N)=O)NC(=O)[C@H](Cc1c[nH]c2ccccc12)NC(=O)[C@H](CCC(N)=O)NC(=O)[C@H](Cc1ccccc1)NC(=O)[C@@H](N)CS)C(=O)N[C@@H](CCSC)C(=O)N[C@@H](CCCNC(=N)N)C(=O)N[C@@H](CCCCN)C(=O)N[C@H](C(=O)N[C@@H](CCCNC(=N)N)C(=O)O)C(C)C (H-CFQWQR[Nle]MRKVR-OH) | 50 (≈ 30.3 µM) | 50 (≈ 30.3 µM) | 50 (≈ 30.3 µM) |  |  |  |  | 
H-CFAWQRNMRKVR-OH | 50 | 25 |  | 6 | 3.5 | 6 | 100 | 
CSCC[C@H](NC(=O)[C@H](CC(N)=O)NC(=O)[C@H](CCCNC(=N)N)NC(=O)[C@H](CCCN)NC(=O)[C@H](Cc1c[nH]c2ccccc12)NC(=O)[C@H](CCC(N)=O)NC(=O)[C@H](Cc1ccccc1)NC(=O)[C@@H](N)CS)C(=O)N[C@@H](CCCNC(=N)N)C(=O)N[C@@H](CCCCN)C(=O)N[C@H](C(=O)N[C@@H](CCCNC(=N)N)C(=O)O)C(C)C (H-CFQW[Orn]RNMRKVR-OH) | 25 (≈ 15.3 µM) | 25 (≈ 15.3 µM) | 50 (≈ 30.5 µM) |  |  |  |  | 
H-AFQWQRNMRKVR-OH | > 100 | > 100 |  | 12 | 14 | > 25 | > 100 | 
